Experiments:
CCRF-CEM [1] = assay: CellTiter-Glo luminescent cell viability assay; assay type: cell-based, human; details: 24 h, doses 0, 2, 10, 50, 250, 500 µM, p<0.05
In short: (§1)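 Cells grown in RPMI 1640 with 10% FBS, 1.5 mM L-glutamine and penicillin/streptomycin at 37 °C, 5% CO2. Seeded at 2.5 x 10³ cells/well and exposed 24 h to ethanol-dissolved test compound (0, 2, 10, 50, 250, 500 µM) with 0.1% ethanol vehicle. ATP luminescence normalized to vehicle (100%). IC50 taken from linear regression. Lowest significant dose set by one-way ANOVA/Tukey, p<0.05. Triplicates, three independent experiments.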

K562 [2] = assay: Cell cycle analysis, propidium iodide flow cytometry; assay type: cell-based, human; details: K562, IC50 dose, 24 h; for Percentage of cells in G0/G1 phase of cell cycle (significant accumulation): vehicle control G0/G1 = 53.7%
In short: (§2)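 Seeded at 0.5 x 10^6 cells per well in 12-well plates and treated 24 h at the IC50 concentration of each test compound from CellTiter-Glo. Cells were pelleted (400 g, 5 min), PBS-washed and fixed in 80% ethanol overnight at -20 °C. Staining used 50 µg/mL PI plus RNase overnight at 4 °C.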

K562 [3] = assay: Hoechst 33342 nuclear morphological analysis of apoptosis; assay type: cell-based; details: Homo sapiens, K562, 24 h, read-out: AP50 (50% induction of apoptosis), Hoechst 33342 staining (Hoe)
In short: (§3)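 Seeded at 0.5 x 10⁶ cells/well in 12-well plates and treated 24 h. Cells were pelleted (400 g, 5 min, 4 °C), washed in PBS, fixed in 4% paraformaldehyde, cytospun, air-dried, then stained with 10 μg/ml Hoechst 33342 for 10 min in the dark. Fluorescence microscopy: 200 cells counted, scored by condensed/intense nuclei, shrinkage, blebbing and apoptotic bodies. % apoptotic nuclei calculated. AP50 = concentration giving 50% apoptotic cells.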

all leukemia cell lines [4] = assay: CellTiter-Glo assay, summary over the leukemia panel; assay type: cell-based, human; details: Homo sapiens, 24 h, read-out: IC50 values (range over leukemia cell lines)
In short: (§4)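 Cells plated at 2.5 x 10^3 per well in complete RPMI 1640 (10% FBS, 37 °C, 5% CO2). Test compounds dissolved in ethanol and dosed at 2–500 µM for 24 h; vehicle control was 0.1% (v/v) ethanol. Viability was read as ATP luminescence, normalised to vehicle (100%). IC50 was taken from linear regression of each curve. Triplicates, three independent experiments.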

U937 = assay: Hoechst 33342 nuclear morphological analysis of apoptosis; assay type: cell-based; details: Homo sapiens, U-937, 24 h, read-out: AP50 (50% induction of apoptosis), Hoechst 33342 staining (Hoe)
In short: as §3

MOLT-3 = assay: Cell cycle analysis, propidium iodide flow cytometry; assay type: cell-based, human; details: MOLT-3, IC50 dose, 24 h; vehicle control G0/G1 = 64.5%
In short: as §2

KG1a [5] = assay: CellTiter-Glo luminescent cell viability assay; assay type: cell-based, human; details: 24 h; for IC50: Homo sapiens, KG-1a, read-out: IC50 (50% inhibition of cellular proliferation); for The lowest dose of polyphenols at which there was a significant inhibition of cell proliferation compared to the vehicle control: KG1a, doses 0, 2, 10, 50, 250, 500 µM, p<0.05
In short: as §1

[6] = system: non-tumor cord blood (CD34+) cells; assay: CellTiter-Glo luminescent cell viability assay; assay type: cell-based; details: 24 h; for IC50: read-out: IC50 (50% inhibition of cellular proliferation), CD34+ non-tumour control cells, 24 h treatment; for The lowest dose of polyphenols at which there was a significant inhibition of cell proliferation compared to the vehicle control: CD34+ non-tumour control cells, doses 0, 2, 10, 50, 250, 500 µM, p<0.05
In short: as §1

K562 [7] = assay: NucView caspase 3 activity assay by flow cytometry; assay type: cell-based, human; details: for EC50: Homo sapiens, K562, 24 h, read-out: AP50 (50% induction of apoptosis), Caspase 3 activity assay (C3); for The lowest dose of polyphenols at which there was a significant induction of apoptosis compared to the vehicle control: K562, caspase 3 activity, 24 h, p<0.05
In short: (§5)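 Seeded at 0.5 x 10⁶ cells/well and treated 24 h, with series of 0–50 or 0–250 µM depending on compound. Normalized to vehicle (0% apoptosis). Mean ± STD, three independent experiments in triplicate. One-way ANOVA/Tukey, p<0.05. AP50 = concentration giving 50% apoptotic cells.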

HL60 = assay: CellTiter-Glo luminescent cell viability assay; assay type: cell-based, human; details: HL60, 24 h, doses 0, 2, 10, 50, 250, 500 µM, p<0.05
In short: as §1

THP-1 [8] = assay: Cell cycle analysis, propidium iodide flow cytometry; assay type: cell-based, human; details: THP-1, IC50 dose, 24 h; vehicle control G0/G1 = 42.3%
In short: as §2

THP-1 [9] = assay: NucView caspase 3 activity assay by flow cytometry; assay type: cell-based, human; details: for EC50: Homo sapiens, THP-1, 24 h, read-out: AP50 (50% induction of apoptosis), Caspase 3 activity assay (C3); for The lowest dose of polyphenols at which there was a significant induction of apoptosis compared to the vehicle control: THP-1, caspase 3 activity, 24 h, p<0.05
In short: as §5

CCRF-CEM [10] = assay: Hoechst 33342 nuclear morphological analysis of apoptosis; assay type: cell-based; details: Homo sapiens, 24 h, read-out: AP50 (50% induction of apoptosis), Hoechst 33342 staining (Hoe)
In short: as §3

KG1a [11] = assay: Cell cycle analysis, propidium iodide flow cytometry; assay type: cell-based, human; details: IC50 dose, 24 h, vehicle control G0/G1 = 44.6%
In short: as §2

JURKAT = assay: CellTiter-Glo luminescent cell viability assay; assay type: cell-based, human; details: 24 h, doses 0, 2, 10, 50, 250, 500 µM, p<0.05
In short: as §1

leukemia cell lines = assay: Cell cycle analysis, summary over the leukemia panel; assay type: cell-based, human; details: IC50 dose, 24 h, 8 leukemia cell lines
In short: as §2

lymphoid cell lines = assay: CellTiter-Glo assay, summary over lymphoid lines; assay type: cell-based; details: Homo sapiens, 24 h, read-out: IC50 (range in lymphoid cell lines)
In short: as §4

myeloid cell lines = assay: CellTiter-Glo assay, summary over myeloid lines; assay type: cell-based; details: Homo sapiens, 24 h, read-out: IC50 (range in myeloid cell lines)
In short: as §4

all leukemia cell lines [12] = assay: Apoptosis; assay type: cell-based, human

O=C1c2cccc(O)c2C(=O)c2c(O)cc(CO)cc21 [Aloe - Emodin, Aloe-emodin]
The lowest dose of polyphenols at which there was a significant inhibition of cell proliferation compared to the vehicle control (CCRF-CEM [1]): 50 µM
Percentage of cells in G2/M phase of cell cycle (significant accumulation) (K562 [2]; vehicle control G2/M = 13.6%): G2/M =20%
EC50 (K562 [3]): 500 µM
IC50 (all leukemia cell lines [4]): 180 to 450 µM
EC50 (U937): 195 µM
Percentage of cells in G0/G1 phase of cell cycle (significant accumulation) (MOLT-3): G0/G1 = 68%
IC50 (KG1a [5]): 310 µM
The lowest dose of polyphenols at which there was a significant inhibition of cell proliferation compared to the vehicle control (KG1a [5]): 50 µM
IC50 [6]: > 500 µM
The lowest dose of polyphenols at which there was a significant inhibition of cell proliferation compared to the vehicle control [6]: 500 µM
EC50 (K562 [7]): > 250 µM
The lowest dose of polyphenols at which there was a significant induction of apoptosis compared to the vehicle control (K562 [7]): 50 µM
The lowest dose of polyphenols at which there was a significant inhibition of cell proliferation compared to the vehicle control (HL60): 50 µM
Percentage of cells in G0/G1 phase of cell cycle (significant accumulation) (THP-1 [8]): G0/G1 =52%
EC50 (THP-1 [9]): > 250 µM
The lowest dose of polyphenols at which there was a significant induction of apoptosis compared to the vehicle control (THP-1 [9]): 50 µM
EC50 (CCRF-CEM [10]): 150 µM
Percentage of cells in G0/G1 phase of cell cycle (significant accumulation) (KG1a [11]): G0/G1 =50%
The lowest dose of polyphenols at which there was a significant inhibition of cell proliferation compared to the vehicle control (JURKAT): 50 µM

O=c1cc(-c2ccccc2)oc2cc(O)cc(O)c12 [Chrysin]
The lowest dose of polyphenols at which there was a significant inhibition of cell proliferation compared to the vehicle control (CCRF-CEM [1]): 50 µM
Percentage of cells in G0/G1 phase of cell cycle (significant accumulation) (K562 [2]): G0/G1 =59%
EC50 (K562 [3]): > 500 µM
Phase of cell cycle accumulation over the leukemia cell lines (leukemia cell lines): G0/G1 phase in 7 out of the 8 leukemia cell lines
IC50 (lymphoid cell lines): 128 to 217 µM
EC50 (U937): 32 µM
Percentage of cells in G0/G1 phase of cell cycle (significant accumulation) (MOLT-3): G0/G1 =69.3%
IC50 (KG1a [5]): 335 µM
The lowest dose of polyphenols at which there was a significant inhibition of cell proliferation compared to the vehicle control (KG1a [5]): 250 µM
IC50 [6]: > 500 µM
The lowest dose of polyphenols at which there was a significant inhibition of cell proliferation compared to the vehicle control [6]: 500 µM
IC50 (myeloid cell lines): 335 to 500 µM
EC50 (K562 [7]): > 250 µM
The lowest dose of polyphenols at which there was a significant induction of apoptosis compared to the vehicle control (K562 [7]): 250 µM
The lowest dose of polyphenols at which there was a significant inhibition of cell proliferation compared to the vehicle control (HL60): 50 µM
Percentage of cells in G0/G1 phase of cell cycle (significant accumulation) (THP-1 [8]): G0/G1 =52.1%
EC50 (THP-1 [9]): > 250 µM
The lowest dose of polyphenols at which there was a significant induction of apoptosis compared to the vehicle control (THP-1 [9]): 250 µM
EC50 (CCRF-CEM [10]): 40 µM
Percentage of cells in G0/G1 phase of cell cycle (significant accumulation) (KG1a [11]): G0/G1 =50%
The lowest dose of polyphenols at which there was a significant inhibition of cell proliferation compared to the vehicle control (JURKAT): 50 µM

O=C(O)c1cc(O)c2c(c1)C(=O)c1cccc(O)c1C2=O [Rhein]
The lowest dose of polyphenols at which there was a significant inhibition of cell proliferation compared to the vehicle control (CCRF-CEM [1]): 50 µM
EC50 (K562 [3]): > 500 µM
EC50 (U937): 140 µM
Percentage of cells in G0/G1 phase of cell cycle (significant accumulation) (MOLT-3): G0/G1=72%
IC50 (KG1a [5]): 169 µM
The lowest dose of polyphenols at which there was a significant inhibition of cell proliferation compared to the vehicle control (KG1a [5]): 50 µM
IC50 [6]: 380 µM
The lowest dose of polyphenols at which there was a significant inhibition of cell proliferation compared to the vehicle control [6]: 250 µM
EC50 (K562 [7]): > 250 µM
The lowest dose of polyphenols at which there was a significant induction of apoptosis compared to the vehicle control (K562 [7]): 50 µM
The lowest dose of polyphenols at which there was a significant inhibition of cell proliferation compared to the vehicle control (HL60): 50 µM
Percentage of cells in G0/G1 phase of cell cycle (significant accumulation) (THP-1 [8]): G0/G1 =47%
EC50 (THP-1 [9]): 50 µM
The lowest dose of polyphenols at which there was a significant induction of apoptosis compared to the vehicle control (THP-1 [9]): 50 µM
EC50 (CCRF-CEM [10]): 250 µM
Percentage of cells in G0/G1 phase of cell cycle (significant accumulation) (KG1a [11]): G0/G1 =49%
The lowest dose of polyphenols at which there was a significant inhibition of cell proliferation compared to the vehicle control (JURKAT): 50 µM

Cc1cc(O)c2c(c1)C(=O)c1cc(O)cc(O)c1C2=O [Emodin]
The lowest dose of polyphenols at which there was a significant inhibition of cell proliferation compared to the vehicle control (CCRF-CEM [1]): 2 µM
Percentage of cells in G0/G1 phase of cell cycle (significant accumulation) (K562 [2]): G0/G1 =66%
EC50 (K562 [3]): > 500 µM
Phase of cell cycle accumulation over the leukemia cell lines (leukemia cell lines): G0/G1 phase in all leukemia cell lines
IC50 (all leukemia cell lines [4]): 5 to 22 µM
EC50 (U937): 27 µM
Percentage of cells in G0/G1 phase of cell cycle (significant accumulation) (MOLT-3): G0/G1 =70%
IC50 (KG1a [5]): 15 µM
The lowest dose of polyphenols at which there was a significant inhibition of cell proliferation compared to the vehicle control (KG1a [5]): 2 µM
IC50 [6]: ~150 µM
The lowest dose of polyphenols at which there was a significant inhibition of cell proliferation compared to the vehicle control [6]: 50 µM
EC50 (K562 [7]): > 10 µM
The lowest dose of polyphenols at which there was a significant induction of apoptosis compared to the vehicle control (K562 [7]): 2 µM
The lowest dose of polyphenols at which there was a significant inhibition of cell proliferation compared to the vehicle control (HL60): 2 µM
Percentage of cells in G0/G1 phase of cell cycle (significant accumulation) (THP-1 [8]): G0/G1= 50.8%
EC50 (THP-1 [9]): 7.8 µM
The lowest dose of polyphenols at which there was a significant induction of apoptosis compared to the vehicle control (THP-1 [9]): 2 µM
EC50 (all leukemia cell lines [12]; Homo sapiens, 24 h, read-out: AP50 values (range over leukemia cell lines)): 2 to 27 µM
Number of leukemia cell lines in which 50% apoptosis was induced (all leukemia cell lines [12]; Jurkat, MOLT3, HL-60, THP-1 and U937): 5 of the 8
EC50 (CCRF-CEM [10]): > 500 µM
Percentage of cells in G0/G1 phase of cell cycle (significant accumulation) (KG1a [11]): G0/G1 =52.9%
The lowest dose of polyphenols at which there was a significant inhibition of cell proliferation compared to the vehicle control (JURKAT): 2 µM

— publication PMC3873039 (Anti-Cancer Agents in Medicinal Chemistry, 2013)
